Results taken from ChEMBL document CHEMBL1811908, “Design of HIV-1 integrase inhibitors targeting the catalytic domain as well as its interaction with LEDGF/p75: a scaffold hopping approach using salicylate and catechol groups” (Bioorg Med Chem, 2011).
pIC50: −log10 of the molar value.

Assays:
[1] = biological target: T1, Human immunodeficiency virus type 1 integrase (Human immunodeficiency virus 1, UniProt Q7ZJM1); assay: Inhibition of wild-type HIV1 integrase strand transfer activity using [32P]-5'-end-labeled 5'-GTGTGGAAAATCTCTAGCAGT-3' as substrate after 1 hr
[2] = (§1) Cytotoxicity against human NCI-H630 cells after 72 hrs by MTT assay; type: cell-based; settings: NCI-H630 cells
Method in brief: (§2)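 H630 colon cancer cells seeded, attached overnight, then continuously exposed to compound (DMSO stocks) for 72 h. MTT added to 0.5 mg/mL final, 4 h at 37°C; supernatant removed, DMSO added, absorbance read at 570 nm. IC50 taken from plot of log concentration versus percentage of cells killed.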

[3] = biological target: T1, Human immunodeficiency virus type 1 integrase; assay: Inhibition of wild-type HIV1 integrase 3'-processing activity using [32P]-5'-end-labeled 5'-GTGTGGAAAATCTCTAGCAGT-3' as substrate after 1 hr
[4] = Inhibition of HIV1 His6-tagged integrase-LEDGF/p75 interaction after 30 mins by AlphaScreen assay
Method in brief: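 His6-tagged IN (300 nM final) preincubated with compound (0.1–100 μM) 30 min at 4°C in 25 mM Tris-HCl pH 7.4, 150 mM NaCl, 1 mM MgCl2, 0.01% Tween-20, 0.1% BSA; 100 nM Flag-LEDGF/p75 added, 1 h at 4°C. Ni-chelate acceptor and anti-Flag donor beads (20 μg/ml each) added, 1 h at 30°C; AlphaScreen emission read.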

NCI-H630 = assay: as §1; type: cell-based; settings: nci-h630, 72 h
Method in brief: as §2

T1 sequence (Q7ZJM1 whole entry): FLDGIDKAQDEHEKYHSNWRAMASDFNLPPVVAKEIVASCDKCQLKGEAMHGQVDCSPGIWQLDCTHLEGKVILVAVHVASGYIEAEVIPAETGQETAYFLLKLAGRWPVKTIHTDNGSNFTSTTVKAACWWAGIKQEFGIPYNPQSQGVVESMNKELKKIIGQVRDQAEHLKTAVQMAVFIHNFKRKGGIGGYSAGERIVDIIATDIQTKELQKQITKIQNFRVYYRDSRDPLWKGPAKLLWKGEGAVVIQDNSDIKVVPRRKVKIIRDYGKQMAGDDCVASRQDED

O=C(O)c1cccc(OCc2ccccc2)c1O
pIC50 [1]: < 4.00
CC50 at 72 h [2]: > 40 µM
pIC50 [3]: < 4.00

O=C(O)c1cccc(OCc2ccc(F)cc2)c1O
pIC50 [1]: < 4.00
CC50 at 72 h [2]: > 40 µM
pIC50 [3]: < 4.00

O=C(O)c1cccc(OCc2ccc3ccccc3c2)c1O
pIC50 [1]: 3.85
CC50 at 72 h [2]: > 40 µM
pIC50 [3]: < 4.00

O=C(O)c1ccc(OCc2ccccc2)cc1O
pIC50 [1]: < 4.00
CC50 at 72 h [2]: > 40 µM
pIC50 [3]: < 4.00

O=C(O)c1ccc(OCc2ccc(F)cc2)cc1O
pIC50 [1]: < 4.00
CC50 at 72 h [2]: > 40 µM
pIC50 [3]: < 4.00

O=C(O)c1cc(OCc2ccccc2)ccc1O
pIC50 [1]: < 4.00
CC50 at 72 h [2]: > 40 µM
pIC50 [3]: < 4.00

O=C(O)c1cc(OCc2ccc(F)cc2)ccc1O
pIC50 [1]: < 4.00
CC50 at 72 h [2]: > 40 µM
pIC50 [3]: < 4.00

O=C(O)c1c(O)cccc1OCc1ccc(F)cc1
pIC50 [1]: < 4.00
CC50 at 72 h [2]: > 40 µM
pIC50 [3]: < 4.00

O=C(O)c1c(O)cccc1OCc1ccc2ccccc2c1
pIC50 [1]: 3.73
CC50 at 72 h [2]: > 40 µM
pIC50 [3]: < 4.00

O=C(NO)c1cccc(OCc2ccc(F)cc2)c1O
pIC50 [1]: < 4.00
pIC50 [3]: < 4.00

O=C(NO)c1ccc(OCc2ccc(F)cc2)cc1O
pIC50 [1]: 4.00
pIC50 [3]: < 4.00

O=C(NO)c1cc(OCc2ccc(F)cc2)ccc1O
pIC50 [1]: 4.07
pIC50 [3]: < 4.00

O=C(NO)c1c(O)cccc1OCc1ccc(F)cc1
pIC50 [1]: 4.01
pIC50 [3]: < 4.00

O=C(NCc1ccc(F)cc1)c1cccc(OCc2ccccc2)c1O
pIC50 [1]: 3.95
CC50 at 72 h [2]: > 40 µM
pIC50 [3]: < 3.48

O=C(NCc1cccc2ccccc12)c1cccc(O)c1O
pIC50 [4]: 4.47
pIC50 [1]: 4.59
CC50 (NCI-H630): 21 µM
pIC50 [3]: < 4.00

O=C(NCc1ccc(F)c(F)c1)c1cccc(O)c1O
pIC50 [4]: 4.25
pIC50 [1]: 4.64
CC50 at 72 h [2]: > 40 µM
pIC50 [3]: < 4.00

O=C(NCc1ccc2[nH]ccc2c1)c1cccc(O)c1O
pIC50 [4]: 4.35
CC50 at 72 h [2]: > 40 µM

O=C(NCCc1c[nH]c2ccccc12)c1cccc(O)c1O
pIC50 [4]: 4.20
pIC50 [1]: 4.00
CC50 (NCI-H630): 15 µM
pIC50 [3]: 4.00

O=C(Nc1ccc2[nH]ccc2c1)c1cccc(O)c1O
pIC50 [4]: 4.06
pIC50 [1]: 4.24
CC50 at 72 h [2]: > 40 µM
pIC50 [3]: < 4.00

O=C(NCc1cccs1)c1cccc(O)c1O
pIC50 [4]: 4.02
pIC50 [1]: 4.92
CC50 at 72 h [2]: > 40 µM
pIC50 [3]: 4.08

O=C(NCc1ccco1)c1cccc(O)c1O
pIC50 [4]: 4.05
pIC50 [1]: 4.82
CC50 at 72 h [2]: > 40 µM
pIC50 [3]: 4.05

O=C(NCc1ccc(-c2cccs2)cc1)c1cccc(O)c1O
pIC50 [4]: < 4.00
pIC50 [1]: 4.68
CC50 (NCI-H630): 15 µM
pIC50 [3]: < 4.00

O=C(NC1CCNCC1)c1cccc(O)c1O
pIC50 [4]: < 4.00
pIC50 [1]: < 4.00
CC50 at 72 h [2]: > 10 µM
pIC50 [3]: < 4.00

O=C(NC1CCCCC1)c1cccc(O)c1O
pIC50 [4]: < 4.00
pIC50 [1]: < 4.00
CC50 at 72 h [2]: > 40 µM
pIC50 [3]: < 4.00

O=C(NCC1CCCCC1)c1cccc(O)c1O
pIC50 [4]: < 4.00
pIC50 [1]: 4.74
CC50 (NCI-H630): 21 µM
pIC50 [3]: < 4.00

CNC(=O)Cc1ccccc1CNC(=O)c1cccc(O)c1O
pIC50 [4]: < 4.00
pIC50 [1]: 4.25
CC50 at 72 h [2]: > 40 µM
pIC50 [3]: < 4.00

CNC(=O)c1cc(F)ccc1CNC(=O)c1cccc(O)c1O
pIC50 [4]: < 4.00
pIC50 [1]: 4.00
CC50 at 72 h [2]: > 40 µM
pIC50 [3]: < 4.00

O=C(NCc1ccc(F)cc1)c1cc(S(=O)(=O)N2CCCCC2)cc(O)c1O
pIC50 [1]: 5.30
CC50 (NCI-H630): 13 µM
pIC50 [3]: 3.70

CNS(=O)(=O)c1cc(O)c(O)c(C(=O)NCc2ccc(F)cc2)c1
pIC50 [4]: < 4.00
pIC50 [1]: 4.36
CC50 at 72 h [2]: > 40 µM
pIC50 [3]: < 4.00

CC(C)(C)NS(=O)(=O)c1cc(O)c(O)c(C(=O)NCc2ccc(F)cc2)c1
pIC50 [4]: 4.00
pIC50 [1]: 5.10
CC50 at 72 h [2]: > 10 µM
pIC50 [3]: 4.15

O=C(NCc1ccco1)c1cc(S(=O)(=O)N2CCCCC2)cc(O)c1O
pIC50 [4]: < 4.00
pIC50 [1]: 4.89
CC50 (NCI-H630): 33 µM
pIC50 [3]: < 4.00

O=C(NCc1ccc(C(F)(F)F)cc1)c1cc(S(=O)(=O)N2CCCCC2)cc(O)c1O
pIC50 [4]: < 4.00
pIC50 [1]: 4.96
CC50 (NCI-H630): 31 µM
pIC50 [3]: 4.05

O=C(NCC1CCCCC1)c1cc(S(=O)(=O)N2CCCCC2)cc(O)c1O
pIC50 [4]: 5.10
pIC50 [1]: 4.72
CC50 at 72 h [2]: > 40 µM
pIC50 [3]: 4.28

O=C(NCc1cccs1)c1cc(S(=O)(=O)N2CCCCC2)cc(O)c1O
pIC50 [4]: < 4.30
pIC50 [1]: 4.36
CC50 at 72 h [2]: > 40 µM
pIC50 [3]: < 4.00

CS(=O)(=O)Nc1cc(O)c(O)c(C(=O)NCc2ccc(F)cc2)c1
pIC50 [4]: 4.00
pIC50 [1]: 4.47
pIC50 [3]: < 4.00

CC(=O)Nc1cc(O)c(O)c(C(=O)NCc2ccc(F)cc2)c1
pIC50 [4]: < 4.00
pIC50 [1]: 4.85
CC50 at 72 h [2]: < 10 µM
pIC50 [3]: 4.26

N#Cc1cc(O)c(O)c(C(=O)NCc2ccc(F)cc2)c1
pIC50 [1]: 4.66
CC50 at 72 h [2]: > 10 µM
pIC50 [3]: 4.12

CN(C)Cc1ccc(C(=O)NCc2ccc(F)cc2)c(O)c1O
pIC50 [4]: < 4.30
pIC50 [1]: 4.70
CC50 at 72 h [2]: > 10 µM
pIC50 [3]: < 4.00

CN(C)Cc1ccc(C(=O)NCc2ccco2)c(O)c1O
pIC50 [4]: < 4.30
pIC50 [1]: 4.41
CC50 (NCI-H630): 7 µM
pIC50 [3]: < 4.00

COc1cc(S(=O)(=O)N2CCCCC2)cc(C(=O)NCc2ccco2)c1O
pIC50 [4]: 4.89
pIC50 [1]: < 4.00
CC50 at 72 h [2]: > 25 µM
pIC50 [3]: < 4.00

Nc1cccc(C(=O)NCc2ccco2)c1O
pIC50 [4]: 4.29
pIC50 [1]: < 4.00
CC50 at 72 h [2]: > 25 µM
pIC50 [3]: < 4.00

O=C(NCc1ccc(F)cc1)c1cccc(O)c1O
pIC50 [4]: < 4.00
pIC50 [1]: 4.46
CC50 at 72 h [2]: > 40 µM
pIC50 [3]: 4.00
